According to ChEMBL document CHEMBL1129264, “Mercaptoacyl dipeptides as orally active dual inhibitors of angiotensin-converting enzyme and neutral endopeptidase” (1996):

Legend:
Type in all cases: organism-based
[1] = target: T1, Angiotensin-converting enzyme (Rattus norvegicus) (UniProt P47820); test: Compound was tested for plasma inhibition of Angiotensin I converting enzyme activity in the conscious rat. Expressed as Inhibition of AI pressor response at 1 hr at a dose of 13.1 mg/kg po; design: dose 13.1 mg/kg
T1 sequence (whole entry): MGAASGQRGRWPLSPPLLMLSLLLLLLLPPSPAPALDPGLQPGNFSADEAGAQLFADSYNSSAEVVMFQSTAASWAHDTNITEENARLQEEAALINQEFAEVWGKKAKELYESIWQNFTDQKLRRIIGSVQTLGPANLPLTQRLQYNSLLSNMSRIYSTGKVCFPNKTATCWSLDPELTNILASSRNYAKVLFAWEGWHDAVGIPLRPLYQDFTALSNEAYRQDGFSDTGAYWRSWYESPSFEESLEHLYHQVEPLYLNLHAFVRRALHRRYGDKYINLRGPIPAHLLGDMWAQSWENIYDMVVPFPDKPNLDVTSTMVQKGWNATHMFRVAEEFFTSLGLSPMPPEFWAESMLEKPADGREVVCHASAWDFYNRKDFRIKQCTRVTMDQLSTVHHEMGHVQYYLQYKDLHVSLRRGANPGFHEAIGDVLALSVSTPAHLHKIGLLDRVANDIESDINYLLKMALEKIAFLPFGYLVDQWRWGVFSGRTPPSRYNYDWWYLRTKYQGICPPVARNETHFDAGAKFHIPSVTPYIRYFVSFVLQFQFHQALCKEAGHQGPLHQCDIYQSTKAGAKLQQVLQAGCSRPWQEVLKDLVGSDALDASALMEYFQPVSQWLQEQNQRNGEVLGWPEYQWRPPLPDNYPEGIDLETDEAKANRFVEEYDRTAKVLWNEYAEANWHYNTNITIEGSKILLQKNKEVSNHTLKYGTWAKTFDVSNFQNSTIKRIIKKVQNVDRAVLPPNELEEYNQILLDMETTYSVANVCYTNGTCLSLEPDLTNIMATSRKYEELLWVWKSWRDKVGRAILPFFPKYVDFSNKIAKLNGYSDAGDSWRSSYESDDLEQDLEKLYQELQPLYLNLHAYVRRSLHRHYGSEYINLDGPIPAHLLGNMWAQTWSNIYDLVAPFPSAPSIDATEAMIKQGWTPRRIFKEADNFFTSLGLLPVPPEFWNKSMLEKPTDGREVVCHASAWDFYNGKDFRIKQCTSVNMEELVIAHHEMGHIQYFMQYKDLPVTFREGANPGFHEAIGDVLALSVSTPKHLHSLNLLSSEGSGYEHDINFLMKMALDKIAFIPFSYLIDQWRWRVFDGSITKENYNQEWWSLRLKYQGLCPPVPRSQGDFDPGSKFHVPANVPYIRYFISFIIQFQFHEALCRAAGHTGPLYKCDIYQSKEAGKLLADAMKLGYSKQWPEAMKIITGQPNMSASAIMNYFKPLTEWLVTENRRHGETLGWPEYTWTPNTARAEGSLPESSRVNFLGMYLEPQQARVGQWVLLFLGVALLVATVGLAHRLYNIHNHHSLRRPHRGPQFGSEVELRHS
Summary of the method: (§1)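 Male conscious normotensive Sprague-Dawley rats (275-390 g), given femoral arterial and venous catheters under methohexital sodium (75 mg/kg ip) anesthesia. Next day, pressor responses to three angiotensin-I challenges (300 ng/kg iv) recorded by direct arterial pressure. Compound then dosed orally, and AI challenge repeated at set times. Each post-dose response compared with the mean of the three baseline responses, giving % inhibition.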

[2] = target: T1, Angiotensin-converting enzyme (Rattus norvegicus); test: Compound was tested for plasma inhibition of Angiotensin I converting enzyme activity in the conscious rat. Expressed as Inhibition of AI pressor response at 2 hr at a dose of 13.1 mg/kg po; design: dose 13.1 mg/kg; summary of the method: as §1
[3] = target: T1, Angiotensin-converting enzyme (Rattus norvegicus); test: Compound was tested for plasma inhibition of Angiotensin I converting enzyme activity in the conscious rat. Expressed as Inhibition of AI pressor response at 6 hr at a dose of 13.1 mg/kg po; design: dose 13.1 mg/kg
Summary of the method: (§2)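 Male conscious normotensive Sprague-Dawley rats (275-390 g), prepared under methohexital sodium (75 mg/kg ip) with femoral arterial and venous catheters. The next day, pressor responses to three angiotensin-I challenges (300 ng/kg iv) were recorded. Compound was then given orally and angiotensin-I challenges were repeated at set times. Percent inhibition is relative to the mean of the three baseline responses.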

[4] = target: T1, Angiotensin-converting enzyme (Rattus norvegicus); test: Compound was tested for plasma inhibition of Angiotensin I converting enzyme activity in the conscious rat. Expressed as Inhibition of AI pressor response at 4 hr at a dose of 13.1 mg/kg po; design: dose 13.1 mg/kg; summary of the method: as §2
[5] = target: T1, Angiotensin-converting enzyme (Rattus norvegicus); test: Compound was tested for plasma inhibition of Angiotensin I converting enzyme activity in the conscious rat. Expressed as Inhibition of AI pressor response at 6 hr at a dose of 14.3 mg/kg po; design: dose 14.3 mg/kg; summary of the method: as §2
[6] = target: T1, Angiotensin-converting enzyme (Rattus norvegicus); test: Compound was tested for plasma inhibition of Angiotensin I converting enzyme activity in the conscious rat. Expressed as Inhibition of AI pressor response at 1 hr at a dose of 14.3 mg/kg po; design: dose 14.3 mg/kg; summary of the method: as §1
[7] = target: T1, Angiotensin-converting enzyme (Rattus norvegicus); test: Compound was tested for plasma inhibition of Angiotensin I converting enzyme activity in the conscious rat. Expressed as Inhibition of AI pressor response at 4 hr at a dose of 14.3 mg/kg po; design: dose 14.3 mg/kg; summary of the method: as §2
[8] = target: T1, Angiotensin-converting enzyme (Rattus norvegicus); test: Compound was tested for plasma inhibition of Angiotensin I converting enzyme activity in the conscious rat. Expressed as Inhibition of AI pressor response at 2 hr at a dose of 14.3 mg/kg po; design: dose 14.3 mg/kg; summary of the method: as §1
[9] = target: T1, Angiotensin-converting enzyme (Rattus norvegicus); test: Compound was tested for plasma inhibition of Angiotensin I converting enzyme activity in the conscious rat. Expressed as Inhibition of AI pressor response at 2 hr at a dose of 12.8 mg/kg po; design: dose 12.8 mg/kg; summary of the method: as §1
[10] = target: T1, Angiotensin-converting enzyme (Rattus norvegicus); test: Compound was tested for plasma inhibition of Angiotensin I converting enzyme activity in the conscious rat. Expressed as Inhibition of AI pressor response at 6 hr at a dose of 12.8 mg/kg po; design: dose 12.8 mg/kg; summary of the method: as §2
[11] = target: T1, Angiotensin-converting enzyme (Rattus norvegicus); test: Compound was tested for plasma inhibition of Angiotensin I converting enzyme activity in the conscious rat. Expressed as Inhibition of AI pressor response at 1 hr at a dose of 12.8 mg/kg po; design: dose 12.8 mg/kg; summary of the method: as §1
[12] = target: T1, Angiotensin-converting enzyme (Rattus norvegicus); test: Compound was tested for plasma inhibition of Angiotensin I converting enzyme activity in the conscious rat. Expressed as Inhibition of AI pressor response at 4 hr at a dose of 10 mg/kg po; design: dose 10 mg/kg; summary of the method: as §1
[13] = target: T1, Angiotensin-converting enzyme (Rattus norvegicus); test: Compound was tested for plasma inhibition of Angiotensin I converting enzyme activity in the conscious rat. Expressed as Inhibition of AI pressor response at 2 hr at a dose of 12.7 mg/kg po; design: dose 12.7 mg/kg; summary of the method: as §1
[14] = target: T1, Angiotensin-converting enzyme (Rattus norvegicus); test: Compound was tested for plasma inhibition of Angiotensin I converting enzyme activity in the conscious rat. Expressed as Inhibition of AI pressor response at 6 hr at a dose of 12.7 mg/kg po; design: dose 12.7 mg/kg; summary of the method: as §2
[15] = target: T1, Angiotensin-converting enzyme (Rattus norvegicus); test: Compound was tested for plasma inhibition of Angiotensin I converting enzyme activity in the conscious rat. Expressed as Inhibition of AI pressor response at 1 hr at a dose of 12.7 mg/kg po; design: dose 12.7 mg/kg; summary of the method: as §1
[16] = target: T1, Angiotensin-converting enzyme (Rattus norvegicus); test: Compound was tested for plasma inhibition of Angiotensin I converting enzyme activity in the conscious rat. Expressed as Inhibition of AI pressor response at 4 hr at a dose of 12.7 mg/kg po; design: dose 12.7 mg/kg; summary of the method: as §1
[17] = target: T1, Angiotensin-converting enzyme (Rattus norvegicus); test: Compound was tested for plasma inhibition of Angiotensin I converting enzyme activity in the conscious rat. Expressed as Inhibition of AI pressor response at 4 hr at a dose of 12.8 mg/kg po; design: dose 12.8 mg/kg; summary of the method: as §1
[18] = target: T1, Angiotensin-converting enzyme (Rattus norvegicus); test: Compound was tested for plasma inhibition of Angiotensin I converting enzyme activity in the conscious rat. Expressed as Inhibition of AI pressor response at 1 hr at a dose of 10 mg/kg po; design: dose 10 mg/kg; summary of the method: as §1
[19] = target: T1, Angiotensin-converting enzyme (Rattus norvegicus); test: Compound was tested for plasma inhibition of Angiotensin I converting enzyme activity in the conscious rat. Expressed as Inhibition of AI pressor response at 6 hr at a dose of 10 mg/kg po; design: dose 10 mg/kg; summary of the method: as §2
[20] = target: T1, Angiotensin-converting enzyme (Rattus norvegicus); test: Compound was tested for plasma inhibition of Angiotensin I converting enzyme activity in the conscious rat. Expressed as Inhibition of AI pressor response at 2 hr at a dose of 10 mg/kg po; design: dose 10 mg/kg; summary of the method: as §1

| inhibition [1] [%] | inhibition [2] [%] | inhibition [3] [%] | inhibition [4] [%] | inhibition [9] [%] | inhibition [10] [%] | inhibition [11] [%] | also measured | SMILES |
| --- | --- | --- | --- | --- | --- | --- | --- | --- |
| 64 | 78 | 16 | 61 |  |  |  |  | CCCCCCOC(=O)[C@H](Cc1ccc(O)cc1)NC(=O)C1(NC(=O)[C@H](SC(C)=O)C(C)C)CCCC1 |
|  |  |  |  |  |  |  | inhibition [5]: 10%; inhibition [6]: 45%; inhibition [7]: 36%; inhibition [8]: 30% | CCOC(=O)[C@H](Cc1ccc(OC(=O)c2ccccc2)cc1)NC(=O)C1(NC(=O)[C@H](SC(C)=O)C(C)C)CCCC1 |
|  |  |  |  | 70 | 58 | 75 | inhibition [12]: 65% | CCCCOC(=O)[C@H](Cc1ccc(OC)cc1)NC(=O)C1(NC(=O)[C@H](SC(C)=O)C(C)C)CCCC1 |
|  |  |  |  |  |  |  | inhibition [13]: 51%; inhibition [14]: 29%; inhibition [15]: 58%; inhibition [16]: 33% | CC(=O)S[C@@H](C(=O)NC1(C(=O)N[C@@H](Cc2ccc(O)cc2)C(=O)OC2CCCC2)CCCC1)C(C)C |
|  |  |  |  | 63 | 18 | 70 | inhibition [17]: 35% | CCOC(=O)[C@H](Cc1ccc(O)cc1)NC(=O)C1(NC(=O)[C@H](SC(=O)CN(C)C)C(C)C)CCCC1 |
| 72 | 74 | 28 | 54 |  |  |  |  | CC(=O)S[C@@H](C(=O)NC1(C(=O)N[C@@H](Cc2ccc(O)cc2)C(=O)OCc2ccccc2)CCCC1)C(C)C |
| 82 | 85 | 69 | 76 |  |  |  |  | CCCCOC(=O)[C@H](Cc1ccc(O)cc1)NC(=O)C1(NC(=O)[C@H](SC(=O)CCC)C(C)C)CCCC1 |
|  |  |  |  |  |  |  | inhibition [18]: 100%; inhibition [19]: 16%; inhibition [12]: 39%; inhibition [20]: 77% | CCOC(=O)[C@H](CCc1ccccc1)N[C@H]1CCc2ccccc2N(CC(=O)O)C1=O |
|  |  |  |  | 52 | 16 | 64 | inhibition [17]: 31% | CCOC(=O)[C@H](Cc1ccc(OC(C)=O)cc1)NC(=O)C1(NC(=O)[C@H](SC(C)=O)C(C)C)CCCC1 |
